Laboratory results published in paper PMC11975418 (Nature medicine, 2023).

What was measured:
C57BL/6J mice [1] = assay: Mechanical allodynia of hind paws; assay type: in vivo, mouse; conditions: 30 mg/kg ACY-1215 co-administered with 0.3 or 1 mg/kg IACS-010759
C57BL/6J mice [2] = assay: Spontaneous pain; assay type: in vivo, mouse
C57BL/6J mice [3] = assay: Sensorimotor function; assay type: in vivo, mouse
DRG neurons = assay: Mitochondrial function; assay type: in vivo, mouse
C57BL/6J mice [4] = assay type: in vivo, mouse; conditions: 30 mg/kg ACY-1215 co-administered with IACS-010759
AML trial = assay type: in vivo, human; conditions: for Average highest lactate level during OXPHOS: AML
How it was run: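 Both trials graded adverse events with NCI CTCAE v4.03. In the AML trial, all patients had close monitoring of lactate, blood pH and electrolytes. Patients with lactate >4 mmol/L, pH <7.30 and symptoms were hospitalised for at least 24 h. Dose-limiting lactic acidosis was lactate >4.0 mmol/L, pH <7.35, low CO2, raised anion gap and/or symptoms, confirmed by arterial sampling.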

Solid Tumor trial = assay type: in vivo, human; conditions: for Average highest lactate level during OXPHOS: Solid Tumors
relapsed/refractory AML = assay: AML trial: response by European LeukemiaNet 2017; assay type: in vivo, human; conditions: n=17
How it was run: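 Relapsed/refractory AML patients were dosed by cohort. Cohorts 1–2 got 0.5 or 1.0 mg on Day 1 and Day 8 of cycle 1, then daily in later cycles. Cohorts 3–4 got induction of 2.0 or 2.5 mg daily on Days 1–7. Maintenance followed at 0.5 mg once weekly (cohort 3) or 1.0 mg thrice weekly (cohort 4).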

advanced solid tumors = assay: Solid Tumor trial: response by RECISTv1.1; assay type: in vivo, human
[5] = Human plasma concentrations of IACS-010759; assay type: in vivo
How it was run: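 Patient plasma (50 μL) was extracted with acetonitrile containing diclofenac internal standard, vortexed 10 min and spun 2000 g for 10 min. Extract was diluted 1:1 with water for LC-MS/MS with the column at 40 °C. MRM transitions were m/z 563.1>172.1 for analyte and 295.9>151.2 for standard. The method was validated over 0.05–50.0 ng/mL.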

AML blasts [6] = assay: Seahorse oxygen consumption rate of AML blasts from treated patients; assay type: cell-based, human
How it was run: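 Fresh heparinised patient blood was mixed with equal-volume EasySep buffer and depleted of CD3/CD19-positive cells with an antibody cocktail. Isolated blasts were counted and used immediately for Seahorse basal and maximal OCR, normalised to cell number, with 2–6 technical replicates. Sampling was pre-dose (C1D1), after one week (C1D7/C1D14) and during extended dosing (C1D15/21/28). A two-sided paired t-test was used.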

AML blasts [7] = assay: Ratio of mitochondrial to genomic DNA in AML blasts; assay type: cell-based, human; conditions: pre- vs post-dose Day 16/21/27/28; p=0.04
AML blasts [8] = assay: Intracellular metabolites in AML blasts; assay type: cell-based, human
PDX AML-04030094 model = assay: Survival of AML PDX mice; assay type: in vivo, mouse; conditions: 1 mg/kg oral, 5-days on/2-days off, NSG AML PDX mice
[9] = tested on: blasts from the spleen of NSG mice; assay: Baseline OCR of blasts from the spleen of NSG mice; assay type: in vivo, mouse; conditions: 0.1 and 0.3 mg/kg, 5-days on/2-days off
How it was run: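 Female NSG mice received 250 cGy cesium irradiation 24 h before tail-vein injection of 0.5 × 10^5 AML PDX cells. Mice were randomized (n=9/group) to vehicle (0.5% methylcellulose) or 0.1, 0.3, 1 or 5 mg/kg test compound, 5 days on/2 days off. Spleens were taken at euthanasia for baseline OCR of blasts. N=5 biologically independent samples; two-sided unpaired t-test.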

[10] = Plasma lactate in NSG and B6 mice; assay type: in vivo, mouse; conditions: escalating doses
C57BL/6J mice [11] = assay: Intraepidermal nerve fiber density in hind paw skin; assay type: in vivo, mouse; conditions: highest dose
How it was run: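 Male C57BL/6J mice were given vehicle (0.5% methylcellulose) or 1 or 5 mg/kg test compound by oral gavage once daily, 5 days on/2 off, then a further 5 days on. Glabrous hind paw skin was collected 12 days after the final dose. PGP9.5-stained fibres crossing the collagen-stained dermal–epidermal junction were counted by confocal microscopy as IENFs/mm, five random images per mouse. n=12/8/8; one-way ANOVA with Dunnett's; mean ± SE.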

ATF3 = ATF3 expression in DRG; assay type: in vivo, mouse; conditions: 1 or 5 mg/kg
How it was run: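 Mice received test compound (1 or 5 mg/kg) or vehicle orally, once daily, 5 days on/2 off, then another 5 days. DRG were taken 12 days after the last dose and processed as PFA-fixed, OCT-embedded 14 μm frozen sections. Sections were incubated overnight with anti-ATF3 (1:500) in PBS with 2% donkey serum and 0.1% saponin, then Alexa 594 secondary and DAPI. Imaging was confocal. Positive control was spared-nerve-injury DRG; staining was repeated three times.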

[12] = Plasma IACS-010759 exposure versus venous lactate in AML and Solid Tumor cohorts; assay type: in vivo, human
mitochondrial complex I = conditions: by binding the ND1 subunit at the entrance to the quinone binding channel; cited from earlier work
[13] = 30 mg/kg ACY-1215 co-administered with IACS-010759
[14] = end of the first 7-day QD dosing vs pre-treatment
[15] = blasts from Patient 17 (highest exposure), p<0.01

O=C(CCCCCCNC(=O)c1cnc(N(c2ccccc2)c2ccccc2)nc1)NO [ACY-1215, reference compound]
effect on IACS-010759-induced mechanical allodynia (C57BL/6J mice [1]): significantly attenuated | effect on IACS-010759-induced spontaneous pain (C57BL/6J mice [2]; [13]): prevented | effect on IACS-010759-induced sensorimotor deficits (C57BL/6J mice [3]; [13]): prevented | effect on IACS-010759-induced reduction of OCR in the DRG (DRG neurons; [13]): did not prevent | effect on IACS-010759-induced damage to the myelin of the sciatic nerve (C57BL/6J mice [4]): prevented

Cc1nc(-c2nc(-c3ccc(OC(F)(F)F)cc3)no2)nn1Cc1cccc(N2CCC(S(C)(=O)=O)CC2)c1 [IACS-010759]
recommended phase 2 dose (RP2D) (AML trial; AML and Solid Tumor trials): no RP2D was established | grade 1–2 TRAE: elevated blood lactate (AML trial; AML trial patients): 35% | grade 1–2 TRAE: myalgia (AML trial; AML trial patients): 6% | grade 1–2 TRAE: peripheral neuropathy (AML trial; AML trial patients): 12% | grade ≥3 TRAE: peripheral neuropathy (AML trial; AML trial patients): 6% | Average highest lactate level during OXPHOS (AML trial; NP (N=6)): 3.9 mmol/L | Average highest lactate level during OXPHOS (AML trial; Non-NP (N=11)): 3.0 mmol/L | patients with grade 1–3 peripheral neuropathy (Solid Tumor trial; Solid Tumor trial): 11 patients | grade 1–2 TRAE: myalgia (Solid Tumor trial; Solid Tumor trial patients): 30% | grade 1–2 TRAE: peripheral neuropathy (Solid Tumor trial; Solid Tumor trial patients): 35% | grade 1–2 TRAE: vomiting (Solid Tumor trial; Solid Tumor trial patients): 30% | grade ≥3 TRAE: elevated blood lactate (Solid Tumor trial; Solid Tumor trial patients): 9% | grade ≥3 TRAE: nausea (Solid Tumor trial; Solid Tumor trial patients): 9% | grade ≥3 TRAE: peripheral neuropathy (Solid Tumor trial; Solid Tumor trial patients): 4% | painful neuropathy (Solid Tumor trial; Solid Tumor trial patients): not observed | Average highest lactate level during OXPHOS (Solid Tumor trial; NP (N=11)): 4.5 mmol/L | Average highest lactate level during OXPHOS (Solid Tumor trial; Non-NP (N=12)): 2.6 mmol/L | response (European LeukemiaNet 2017) (relapsed/refractory AML): No patient in the AML trial responded | patients with best response of RECISTv1.1 stable disease (advanced solid tumors): eight | maintenance of plasma levels of ≥20 nM ([5]; AML and Solid Tumor trials, all dosing schedules): not maintained with any dosing schedule | terminal half-life ([5]; plasma, patients): approximately 16 hours | patients with >25% reduction in baseline OCR in blasts (AML blasts [6]; [14]): 6/12 | patients with >25% reduction in maximal OCR in blasts (AML blasts [6]; [14]): 8/12 | patients in whom the decrease in baseline OCR was not maintained (AML blasts [6]; extended dosing, among patients with >25% reduction): 2/6 | ratio between mitochondrial and genomic DNA in blasts (AML blasts [7]): significant increase | NAD+ levels (AML blasts [8]; blasts from Patient 16): did not affect | intracellular NMP, NDP and NTP levels (AML blasts [8]; blasts from Patient 16 (weakest exposure)): did not affect levels of NMP, NDP, and NTP | intracellular NMP and NDP levels (AML blasts [8]; [15]): significantly increased | intracellular NTP levels (AML blasts [8]; [15]): significantly decreased | NAD+ levels (AML blasts [8]; blasts from Patient 17, p = 0.03): NAD+ levels significantly decreased | NAD+ levels (AML blasts [8]; blasts from Patient 19): NAD+ levels significantly increased | intracellular NTP levels (AML blasts [8]; blasts from Patient 19 (lower exposure), p<0.05): significantly reduced NTP levels | extension of median survival (PDX AML-04030094 model): 7 days | modulation of baseline OCR [9]: induced moderate modulation of baseline OCR | plasma lactate ([10]; C56Bl6 mice): elevated by all doses | plasma lactate ([10]; NSG mice): only elevated by the 5 mg/kg dose | spontaneous pain: time in the chamber associated with pain relief (C57BL/6J mice [2]; IACS-010759-treated vs vehicle-treated mice): spent significantly more time in the chamber associated with pain relief | balance and fine motor function (C57BL/6J mice [3]; beam walk test, vs vehicle-treated mice): significant decrease in balance and fine motor function | OCR in dorsal root ganglia (DRG neurons; 3–4 hours and 5 weeks after the last dose): dose-dependently inhibited OCR | intraepidermal nerve fiber density (IENF) in hind paw skin (C57BL/6J mice [11]): reduced intraepidermal nerve fiber density | expression of ATF3 (ATF3): did not increase | drug exposure associated with increased probability of elevated lactate ([12]; equivalent of the nM value): > 4.5 ng/mL | drug exposure associated with increased probability of elevated lactate ([12]; plasma IACS-010759, AML and Solid Tumor cohorts): > 8 nM | inhibition of mitochondrial complex I (mitochondrial complex I): selectively inhibited mitochondrial complex I
